Compounds with a hit are over-represented: about 3.7% of the library has one in this group of screens.
EP2 antag = human EP2 receptor antagonists, primary screen, TR-FRET cAMP, C6 glioma cells; Prostaglandin E2 receptor EP2 subtype (Homo sapiens), P43116; C6 glioma cells expressing human EP2; cells stimulated with saturating PGE2; inhibition, % at 25 µM; 0.52% of 260,000 active; AID 1422, 2008;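 active = percent inhibition above 40 after rounding to a whole number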;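 also: rat C6 glioma host cells with rolipram phosphodiesterase inhibitor present; the protocol text gives 20 µM as final concentration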
Target sequence (P43116 whole entry, looked up): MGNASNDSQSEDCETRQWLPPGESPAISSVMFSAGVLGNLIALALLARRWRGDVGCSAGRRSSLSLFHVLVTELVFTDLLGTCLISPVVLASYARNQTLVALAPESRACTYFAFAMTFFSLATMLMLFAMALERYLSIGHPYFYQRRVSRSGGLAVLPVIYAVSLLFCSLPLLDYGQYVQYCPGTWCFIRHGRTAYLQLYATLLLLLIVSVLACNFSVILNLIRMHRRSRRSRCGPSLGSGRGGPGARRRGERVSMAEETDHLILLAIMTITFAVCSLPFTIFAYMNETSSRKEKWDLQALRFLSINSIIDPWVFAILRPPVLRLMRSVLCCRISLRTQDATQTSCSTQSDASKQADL
GPR7 antag = GPR7 receptor antagonists, primary screen, cell-based, fluorescence, single concentration. GPR7-expressing cells, fluorescence antagonist assay. inhibition, % at 4.4 µM. 1.1% of 290,000 active; in the data active = inhibition above about 16%, passing the limit was not always enough;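 also: cells stimulated with the agonist NPW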
OX1R antag-1 = OX1R (HCRTR1) antagonists, primary screen, fluorescence, CHO/OX1R cells, Fluo-8 calcium, orexin A. Orexin/Hypocretin receptor type 1 (Homo sapiens), O43613. Fluo-8 calcium fluorescence. inhibition, % at 5 µM. 0.43% of 330,000 active. AID 434989, 2010;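 active = inhibition above its plate's threshold, mean inhibition of all tested compounds on the plate plus 3 SD, cut at about 37% in these data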
OX1R antag-2 = antagonists of human orexin 1 receptor (OX1R). inhibition, % at 6.6 µM. Orexin/Hypocretin receptor type 1 (Homo sapiens), O43613. OX1R-expressing cells, FRET antagonist read-out. 1.8% of 330,000 active; in the data active = inhibition mostly above about 38%, no sharp cut-off; inactive = mostly below about 40%
EP2 modulator = EP2 receptor modulators, cAMP readout, primary screen, cell-based, HTRF cAMP, PGE2 stimulation | Prostaglandin E2 receptor EP2 subtype (Homo sapiens), P43116 | EP2-expressing cells, cAMP HTRF FRET, PGE2 co-stimulation | induction, % at 25 µM | 0.83% of 260,000 active | AID 940, 2007;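 active = compounds whose cAMP rise, as percent of the full-agonist control response, exceeds 60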;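 also: rat C6 glioma line stably carrying human EP2 under a CMV promoter; the protocol text gives 20 µM as final concentration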
CHO parental Ca = ATP-evoked calcium signal inhibitors, parental CHO, primary screen, counter-screen for OX1R antagonist project, cell-based, fluorescence, Fluo-8 calcium dye; parental CHO-K1, ATP-induced calcium, Fluo-8 fluorescence; inhibition, % at 5.6 µM; 0.63% of 330,000 active; AID 463079, 2010;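 active = inhibition above that plate's mean sample inhibition plus 3 SD, cut at about 26% in these data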
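Test system: untransfected parental CHO cell line. Compound: one dose, 5.6 µM nominal. Detection: intracellular calcium via Fluo-8 no-wash fluorescent dye. Measure: % inhibition. Benchmarks: ATP-challenged DMSO wells low, unchallenged DMSO wells high.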
GPR7 antag conf = GPR7 receptor antagonists, confirmation, cell-based, fluorescence, single concentration; AID 1952, 2009; 52% of 2,400 active; shares compounds with GPR7 antag; GPR7-expressing cells, calcium fluorescence antagonist mode; inhibition, % at 4.4 µM; in the data active = inhibition above about 24%;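 also: stimulated with the GPR7 agonist NPW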
MCHR1 antagonist = MCHR1 antagonists in cells, counter-screen for GPR7 antagonist project, cell-based, fluorescence, human | shares compounds with GPR7 antag | MCHR1-expressing cells, fluorescence antagonist assay | inhibition, % at 4.4 µM | 62% of 2,400 active | AID 2148, 2009; in the data active = inhibition above about 22%
Numbers stand for hits; . = inactive; / = not tested or not shown.

SMILES	EP2 antag	GPR7 antag	OX1R antag-1	OX1R antag-2	EP2 modulator	CHO parental Ca	GPR7 antag conf	MCHR1 antagonist
COc1cccc(CN2CCN(C(=O)Nc3ccc([N+](=O)[O-])cc3)CC2)c1	.	29	.	.	.	.	41	68
CCNC(=O)c1ccc(CSc2nc3ccccc3s2)cc1	/	.	.	.	/	.	/	/
O=C(Cn1cc2c(n1)CCCC2)NCC1CCCO1 (stereo unspecified)	.	.	.	.	.	.	/	/
CCCn1c(CCC(=O)O)ccc1-c1ccccc1	.	.	.	.	.	.	/	/
COC(=O)C(CCSC)NS(=O)(=O)c1ccc(Cl)cc1 (stereo unspecified)	.	.	.	.	.	.	/	/
Oc1ccc(NCc2ccccc2OCc2ccccc2F)cc1	.	.	.	.	.	.	/	/
Cc1nc2cc(NC(=O)CS(=O)(=O)c3ccc(F)cc3)ccc2s1	/	/	.	.	/	.	/	/
O=C(CSc1ccc2c(c1)OCCO2)NCC1CCCO1 (stereo unspecified)	.	27.0	.	.	.	.	.	.
COc1cccc(N(CC(=O)Nc2ccc3c(c2)OCCO3)S(C)(=O)=O)c1	.	/	/	/	.	/	/	/
CCC(NC(=O)c1[nH]c(C)c(C(C)=O)c1C)c1ccc(Br)cc1 (stereo unspecified)	/	29	.	.	/	.	.	.
O=C(N/C(=C\c1ccccc1)C(=O)N1CCOCC1)c1ccccc1Br	/	.	.	.	/	.	/	/
CCOc1ccc(/C=C/C(=O)N(CC)CC(=O)Nc2ccc3c(c2)OCCO3)cc1OCC	/	.	.	.	/	.	/	/
Cc1ccc(NC(=O)CCCC(=O)OC(C)C(=O)c2ccccc2)cc1 (stereo unspecified)	/	.	.	.	/	.	/	/
Cc1cc(C)n2nc(C(=O)N/N=C/c3ccccc3C)nc2n1	.	.	.	.	.	.	/	/
CS/C(=C\[N+](=O)[O-])Nc1ccc(F)cc1	.	23.4	.	.	.	.	.	.
CCN(CC)CCCNC(=O)CCC(=O)NNc1nc2ccccc2c2nc(C)nn12	.	.	.	.	.	.	/	/
COc1ccccc1OCC(=O)Nc1ccccc1C(=O)N1CCCC1	.	.	.	.	.	.	/	/
CSc1ccc(S(=O)(=O)NCC(=O)OCC(=O)N(C)C2CCCCC2)cc1[N+](=O)[O-]	/	/	.	.	/	.	/	/
CC(SCC(=O)Nc1ccccc1)c1nc2ccccc2c(=O)[nH]1 (stereo unspecified)	/	.	.	.	/	.	/	/
Cc1ccc(-c2ccc(S(=O)(=O)N3CCN(C)CC3)cc2)cc1	.	.	.	.	.	.	/	/
CN1CCN(c2nc3ccccn3c(=O)c2C=O)CC1	/	.	.	.	/	.	/	/
OC(COCc1ccc(Cl)cc1)CN1CCN(CC(O)COCc2ccc(Cl)cc2)CC1 (stereo unspecified)	.	26	.	.	.	.	68	73
COc1cc(/C=N/NC(=O)CSCc2ccc([N+](=O)[O-])cc2)cc(OC)c1OC	.	22.4	.	.	.	.	25.7	22.6
O=c1nc(-c2ccccc2)c(-c2ccccc2)n[nH]1	/	.	/	/	/	/	/	/
c1ccc(Nc2ccccc2Nc2ccccn2)nc1	.	53	50	56	.	49	.	.
SMILES	EP2 antag	GPR7 antag	OX1R antag-1	OX1R antag-2	EP2 modulator	CHO parental Ca	GPR7 antag conf	MCHR1 antagonist
Cn1cc(C(c2ccccn2)c2cn(C)c3ccccc23)c2ccccc21	.	25.8	.	.	.	.	40.8	45.0
CCOc1ccc(S(=O)(=O)N2CCCC(C(=O)NCc3ccccc3)C2)cc1 (stereo unspecified)	/	.	.	.	/	.	/	/
COc1ccc(Cl)c(N2CCN(CCCNC(=O)Nc3ccc(C)cc3)CC2)c1	/	31	.	.	.	.	.	42
O=[N+]([O-])c1ccc(N2CCN(c3cccc(Cl)c3)CC2)nc1	/	51	.	.	/	.	29	70
O=C(c1ccc(Cl)c(Cl)c1)N(Cc1ccco1)c1ccc(O)cc1	.	28.7	.	.	.	.	.	.
COc1ccc(C[C@H]2CN3C(=NC[C@@H]3Cc3ccccc3)N2CCNC(=O)CCC2CCCCC2)cc1	.	37.2	.	.	.	.	52.3	39.2
COc1ccc(CCNC(=O)COc2cc(C)cc3oc(=O)cc(C)c23)cc1	/	26.0	.	.	/	.	.	.
O=C(Oc1ccc(C(=S)N2CCC(O)CC2)cc1)c1ccc(Cl)cc1	.	26	.	.	.	.	34	38
O=c1c(Cl)c(Nc2cccc(Cl)c2)cnn1-c1nc2ccccc2s1	.	.	.	.	.	.	/	/
CN(C)CCCCOc1ccc(Br)cc1Cl	.	29.2	.	.	.	.	.	.
O=c1ccc(Cl)n[nH]1	.	.	.	.	.	.	/	/
COc1cc(NC(=O)Nc2cccc([N+](=O)[O-])c2)cc(OC)c1	.	28.4	.	.	.	.	.	73.9
COc1ccc(/C=C/c2ccc3cccc(O)c3n2)c(OC)c1OC	/	32	.	.	/	.	.	62
FC(F)C(F)(F)c1cc(-c2ccc(Cl)cc2)n[nH]1	.	30	73	.	.	56	32	44
O=C(CSc1nc(O)cc(=O)n1C1CCCC1)Nc1cccc(Cl)c1Cl	.	28	.	.	.	.	.	.
CN(C)CCNC(=O)c1ccc(COc2ccc(Cl)cc2Cl)cc1	.	30	.	.	.	.	40	52
CN1CCC(NC(=O)c2cc(-c3cccc(Br)c3)nc3ccccc23)CC1	/	42	.	.	/	.	37	32
CCOC(=O)N(NC(=O)C(O)(c1ccccc1)c1ccccc1)c1ccccc1	.	31	.	.	.	.	.	28

Bioassay records deposited in PubChem by several laboratories.
